# In ChEMBL document CHEMBL3098013, “Novel pyrazole integrated 1,3,4-oxadiazoles: synthesis, characterization and antimicrobial evaluation” (2014):
# Columns and labels:
# Assay type in all cases: functional
# Escherichia coli [1] = assay: Antimicrobial activity against Escherichia coli MTCC 724 at 100 ug/ml after 24 hrs by disc diffusion method; conditions: MTCC 724, 24 h, read-out: DIZ
# In short: (§1)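 Agar diffusion read-out is the diameter of the inhibition zone in mm. Each test was run in six replicates and reported as mean ± standard deviation, taken from at least three determinations.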
# Bacillus cereus [2] = assay: Antimicrobial activity against Bacillus cereus MTCC 8372 at 50 ug/ml after 24 hrs by disc diffusion method; conditions: MTCC 8372, 24 h, read-out: DIZ; in short: as §1
# Fusarium verticillioides [3] = assay: Antimicrobial activity against Fusarium moniliforme MTCC 156 at 50 ug/ml after 48 hrs by disc diffusion method; conditions: MTCC 156, 48 h, read-out: DIZ; in short: as §1
# Aspergillus flavus [4] = assay: Antimicrobial activity against Aspergillus flavus MTCC 873 at 50 ug/ml after 48 hrs by disc diffusion method; conditions: MTCC 873, 48 h, read-out: DIZ; in short: as §1
# Klebsiella pneumoniae [5] = assay: Antimicrobial activity against Klebsiella pneumoniae MTCC 3384 after 24 hrs by microdilution method; conditions: MTCC 3384, 24 h
# In short: (§2)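 The minimal inhibitory concentration was determined by dilution, alongside minimal bactericidal concentration for bacterial strains and minimal fungicidal concentration for fungal strains. Tests were run in six replicates, and the value is the mean of at least three determinations.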
# Staphylococcus aureus [6] = assay: Antimicrobial activity against Staphylococcus aureus MTCC 96 after 24 hrs by microdilution method; conditions: MTCC 96, 24 h; in short: as §2
# Fusarium verticillioides [7] = assay: Antimicrobial activity against Fusarium moniliforme MTCC 156 at 100 ug/ml after 48 hrs by disc diffusion method; conditions: MTCC 156, 48 h, read-out: DIZ; in short: as §1
# Klebsiella pneumoniae [8] = assay: Antimicrobial activity against Klebsiella pneumoniae MTCC 3384 at 50 ug/ml after 24 hrs by disc diffusion method; conditions: MTCC 3384, 24 h, read-out: DIZ; in short: as §1
# Aspergillus niger [9] = assay: Antimicrobial activity against Aspergillus niger MTCC 281 at 50 ug/ml after 48 hrs by disc diffusion method; conditions: MTCC 281, 48 h, read-out: DIZ; in short: as §1
# Aspergillus flavus [10] = assay: Antimicrobial activity against Aspergillus flavus MTCC 873 after 48 hrs by microdilution method; conditions: MTCC 873, 48 h; in short: as §2
# Escherichia coli [11] = assay: Antimicrobial activity against Escherichia coli MTCC 724 at 50 ug/ml after 24 hrs by disc diffusion method; conditions: MTCC 724, 24 h, read-out: DIZ; in short: as §1
# Aspergillus flavus [12] = assay: Antimicrobial activity against Aspergillus flavus MTCC 873 at 100 ug/ml after 48 hrs by disc diffusion method; conditions: MTCC 873, 48 h, read-out: DIZ; in short: as §1
# Fusarium verticillioides [13] = assay: Antimicrobial activity against Fusarium moniliforme MTCC 156 after 48 hrs by microdilution method; conditions: MTCC 156, 48 h; in short: as §2
# Fusarium oxysporum [14] = assay: Antimicrobial activity against Fusarium oxysporum MTCC 284 after 48 hrs by microdilution method; conditions: MTCC 284, 48 h; in short: as §2
# Staphylococcus aureus [15] = assay: Antimicrobial activity against Staphylococcus aureus MTCC 96 at 50 ug/ml after 24 hrs by disc diffusion method; conditions: MTCC 96, 24 h, read-out: DIZ; in short: as §1
# Fusarium oxysporum [16] = assay: Antimicrobial activity against Fusarium oxysporum MTCC 284 at 50 ug/ml after 48 hrs by disc diffusion method; conditions: MTCC 284, 48 h, read-out: DIZ; in short: as §1
# Staphylococcus aureus [17] = assay: Antimicrobial activity against Staphylococcus aureus MTCC 96 at 100 ug/ml after 24 hrs by disc diffusion method; conditions: MTCC 96, 24 h, read-out: DIZ; in short: as §1
# Aspergillus niger [18] = assay: Antimicrobial activity against Aspergillus niger MTCC 281 after 48 hrs by microdilution method; conditions: MTCC 281, 48 h; in short: as §2
# Klebsiella pneumoniae [19] = assay: Antimicrobial activity against Klebsiella pneumoniae MTCC 3384 at 100 ug/ml after 24 hrs by disc diffusion method; conditions: MTCC 3384, 24 h, read-out: DIZ; in short: as §1
# Fusarium oxysporum [20] = assay: Antimicrobial activity against Fusarium oxysporum MTCC 284 at 100 ug/ml after 48 hrs by disc diffusion method; conditions: MTCC 284, 48 h, read-out: DIZ; in short: as §1
# Escherichia coli [21] = assay: Antimicrobial activity against Escherichia coli MTCC 724 after 24 hrs by microdilution method; conditions: MTCC 724, 24 h; in short: as §2
# Bacillus cereus [22] = assay: Antimicrobial activity against Bacillus cereus MTCC 8372 after 24 hrs by microdilution method; conditions: MTCC 8372, 24 h; in short: as §2
# Aspergillus niger [23] = assay: Antimicrobial activity against Aspergillus niger MTCC 281 at 100 ug/ml after 48 hrs by disc diffusion method; conditions: MTCC 281, 48 h, read-out: DIZ; in short: as §1
# Bacillus cereus [24] = assay: Antimicrobial activity against Bacillus cereus MTCC 8372 at 100 ug/ml after 24 hrs by disc diffusion method; conditions: MTCC 8372, 24 h, read-out: DIZ; in short: as §1
SMILES,zone of inhibition at 100 µg/mL (Escherichia coli [1]),zone of inhibition at 50 µg/mL (Bacillus cereus [2]),zone of inhibition at 50 µg/mL (Fusarium verticillioides [3]),zone of inhibition at 50 µg/mL (Aspergillus flavus [4]),MBC (Klebsiella pneumoniae [5]),MIC (Klebsiella pneumoniae [5]),MBC (Staphylococcus aureus [6]),MIC (Staphylococcus aureus [6]),zone of inhibition at 100 µg/mL (Fusarium verticillioides [7]),zone of inhibition at 50 µg/mL (Klebsiella pneumoniae [8]),zone of inhibition at 50 µg/mL (Aspergillus niger [9]),MFC (Aspergillus flavus [10]),MIC (Aspergillus flavus [10]),zone of inhibition at 50 µg/mL (Escherichia coli [11]),zone of inhibition at 100 µg/mL (Aspergillus flavus [12]),MFC (Fusarium verticillioides [13]),MIC (Fusarium verticillioides [13]),MFC (Fusarium oxysporum [14]),MIC (Fusarium oxysporum [14]),zone of inhibition at 50 µg/mL (Staphylococcus aureus [15]),other results
COc1ccc(-c2nn(-c3ccccc3)c(C)c2-c2nnc(-c3ccccc3)o2)cc1,14 mm,4 mm,3 mm,2 mm,260 µg/mL,35 µg/mL,240 µg/mL,40 µg/mL,6 mm,4 mm,2 mm,270 µg/mL,50 µg/mL,8 mm,8 mm,290 µg/mL,40 µg/mL,280 µg/mL,40 µg/mL,4 mm,zone of inhibition at 50 µg/mL (Fusarium oxysporum [16]): 4 mm; zone of inhibition at 100 µg/mL (Staphylococcus aureus [17]): 8 mm; MFC (Aspergillus niger [18]): 275 µg/mL; MIC (Aspergillus niger [18]): 45 µg/mL; zone of inhibition at 100 µg/mL (Klebsiella pneumoniae [19]): 9 mm; zone of inhibition at 100 µg/mL (Fusarium oxysporum [20]): 6 mm; MBC (Escherichia coli [21]): 240 µg/mL; MIC (Escherichia coli [21]): 35 µg/mL; MBC (Bacillus cereus [22]): 240 µg/mL; MIC (Bacillus cereus [22]): 50 µg/mL; zone of inhibition at 100 µg/mL (Aspergillus niger [23]): 6 mm; zone of inhibition at 100 µg/mL (Bacillus cereus [24]): 9 mm
Cc1c(-c2nnc(-c3ccc(Cl)cc3)o2)c(-c2ccc(Cl)cc2)nn1-c1ccccc1,16 mm,6 mm,10 mm,14 mm,250 µg/mL,50 µg/mL,250 µg/mL,40 µg/mL,19 mm,8 mm,14 mm,210 µg/mL,25 µg/mL,10 mm,18 mm,215 µg/mL,25 µg/mL,215 µg/mL,30 µg/mL,6 mm,zone of inhibition at 50 µg/mL (Fusarium oxysporum [16]): 15 mm; zone of inhibition at 100 µg/mL (Staphylococcus aureus [17]): 12 mm; MFC (Aspergillus niger [18]): 220 µg/mL; MIC (Aspergillus niger [18]): 30 µg/mL; zone of inhibition at 100 µg/mL (Klebsiella pneumoniae [19]): 11 mm; zone of inhibition at 100 µg/mL (Fusarium oxysporum [20]): 28 mm; MBC (Escherichia coli [21]): 245 µg/mL; MIC (Escherichia coli [21]): 45 µg/mL; MBC (Bacillus cereus [22]): 260 µg/mL; MIC (Bacillus cereus [22]): 40 µg/mL; zone of inhibition at 100 µg/mL (Aspergillus niger [23]): 26 mm; zone of inhibition at 100 µg/mL (Bacillus cereus [24]): 10 mm
COc1cc(-c2nnc(-c3c(-c4cc(OC)c(OC)c(OC)c4)nn(-c4ccccc4)c3C)o2)cc(OC)c1OC,36 mm,12 mm,12 mm,18 mm,155 µg/mL,20 µg/mL,150 µg/mL,20 µg/mL,22 mm,11 mm,11 mm,215 µg/mL,30 µg/mL,21 mm,23 mm,225 µg/mL,25 µg/mL,220 µg/mL,25 µg/mL,10 mm,zone of inhibition at 50 µg/mL (Fusarium oxysporum [16]): 14 mm; zone of inhibition at 100 µg/mL (Staphylococcus aureus [17]): 24 mm; MFC (Aspergillus niger [18]): 225 µg/mL; MIC (Aspergillus niger [18]): 25 µg/mL; zone of inhibition at 100 µg/mL (Klebsiella pneumoniae [19]): 21 mm; zone of inhibition at 100 µg/mL (Fusarium oxysporum [20]): 21 mm; MBC (Escherichia coli [21]): 150 µg/mL; MIC (Escherichia coli [21]): 20 µg/mL; MBC (Bacillus cereus [22]): 160 µg/mL; MIC (Bacillus cereus [22]): 20 µg/mL; zone of inhibition at 100 µg/mL (Aspergillus niger [23]): 25 mm; zone of inhibition at 100 µg/mL (Bacillus cereus [24]): 23 mm
